Results taken from PMC9116722 (Cancer chemotherapy and pharmacology, 2022).

Columns and labels:
[1] = phase 3 maintenance trials ref 25-27; cited from earlier work
sporadic ovarian cancer = sporadic ovarian cancer ref 43; cited from earlier work
[2] = Non-compartmental pharmacokinetics; format: in vivo, human
Summary of the method: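 Patients took oral drug twice daily, continuously, at 50–500 mg BID. Plasma parent drug and active metabolite M8 were measured by a validated assay. Parameters were derived non-compartmentally on day 1 and reported as geometric mean (SD). Accumulation indices for Cmax and AUC0–8 were compared with theoretical values from D1 half-lives. Dose proportionality was tested on day-1 Cmax and AUC0-inf (95% CI of coefficient including 1).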

[3] = metabolite M8, geometric mean (SD)

CNCc1ccc(-c2[nH]c3cc(F)cc4c3c2CCNC4=O)cc1 [rucaparib]
grade 3 or 4 anemia [1]: 19%

O=C(c1cc(Cc2n[nH]c(=O)c3ccccc23)ccc1F)N1CCN(C(=O)C2CC2)CC1 [olaparib]
patients with objective responses (sporadic ovarian cancer): 24% | grade 3 or 4 anemia [1]: 19%

NC(=O)c1cccc2cn(-c3ccc([C@@H]4CCCNC4)cc3)nc12 [niraparib]
grade 3 or 4 anemia [1]: 25%

CC1(c2nc3c(C(N)=O)cccc3[nH]2)CCC(=O)N1 (stereo not drawn) [M8]
M8/ABT-888 metabolic ratio, AUC0-inf ([2]; day 1): 0.21 (1.9) | M8/ABT-888 metabolic ratio, Cmax ([2]; day 1): 0.11 (1.8) | theoretical accumulation index ([2]; metabolite M8, from D1 half-lives, geometric mean (SD)): 1.51 (1.25) | accumulation index for AUC0–8 [2, 3]: 1.59 (1.41) | accumulation index for Cmax [2, 3]: 1.51 (1.34)
